Assay outcomes deposited in PubChem by Johns Hopkins Ion Channel Center.
KCNQ1 act: potentiators or activators of human KCNQ1 potassium channel | P51787 | CHO-K1 KCNQ1, thallium flux FluxOR fluorescence; active compounds read high | 0.35% of 310,000 active | AID 2648 | B-score at 10 µM;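 active = fluorescence ratio B-score, a plate-corrected score, at least three library SD, with initial intensity B-score within 5 SD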
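Assay system: stable KCNQ1 CHO-K1 line; medium: assay buffer, equal DMSO in all wells; timing: 90 min dye loading and 20 min compound exposure, both at room temperature; technique: kinetic FluxOR thallium fluorescence, 10-s 1-Hz baseline, 110-s post-stimulus read; read-out basis: B score of baseline-normalized fluorescence ratio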
Kir21 block: blocks the mouse Kir2.1 inward-rectifier potassium channel | P35561 | HEK293-Kir2.1, FluxOR thallium flux fluorescence; active compounds read low | B-score at 10 µM | 0.85% of 310,000 active;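 active = fluorescence ratio B-score at or below minus 3 SD of library scores, with starting-brightness B-score within 2 SD, cut at about -4.2 in these data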;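 also: channel flux triggered by added potassium and thallium sulfate stimulus; B-score of peak minus minimum fluorescence over baseline after thallium stimulus; more negative B-score means stronger Kir2.1 block with less thallium influx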
Target sequence (P35561 whole entry, looked up): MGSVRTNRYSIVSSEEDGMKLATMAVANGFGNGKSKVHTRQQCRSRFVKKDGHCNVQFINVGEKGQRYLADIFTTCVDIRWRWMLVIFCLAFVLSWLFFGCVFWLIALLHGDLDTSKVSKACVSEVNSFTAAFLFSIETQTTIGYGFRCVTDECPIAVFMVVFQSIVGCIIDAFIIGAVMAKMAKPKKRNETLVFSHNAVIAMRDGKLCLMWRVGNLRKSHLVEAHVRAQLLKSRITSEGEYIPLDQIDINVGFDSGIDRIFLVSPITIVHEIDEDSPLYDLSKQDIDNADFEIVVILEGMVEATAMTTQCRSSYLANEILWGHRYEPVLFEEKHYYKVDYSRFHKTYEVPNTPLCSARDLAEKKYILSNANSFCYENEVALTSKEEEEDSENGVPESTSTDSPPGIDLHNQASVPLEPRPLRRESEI
hERG protect: hERG (human) protection from proarrhythmic block; Q12809; activation (rescue from dofetilide block), less the hit threshold, % at 10 µM; CHO-hERG, FluxOR thallium flux, dofetilide IC70 present; 0.51% of 310,000 active;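 active = activation above the mean of controls blocked by dofetilide plus 5 SD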;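 also: thallium influx through hERG after potassium depolarization seen as dye fluorescence rise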
KCNK3 inh: human KCNK3 channel inhibition, primary screen; 0.84% of 340,000 active; B-score at 10 µM; O14649; CHO-KCNK3 thallium flux, FluxOR fluorescence; active compounds read low;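 active = B-score under library mean minus 4 SD, starting fluorescence ratio at most library mean plus 5 SD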;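 also: more negative B-score means stronger inhibition of thallium flux through KCNK3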
KCNQ1 inh: inhibitors of human KCNQ1 potassium channel; 1.3% of 310,000 active; P51787; AID 2642; B-score at 10 µM; CHO-K1 KCNQ1, FluxOR thallium flux fluorescence; active compounds read high;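 active = compounds whose thallium flux B-score, printed positive for inhibition, exceeds three library SD while starting fluorescence stays within three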;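 also: channel opened by potassium depolarization with thallium stimulus after 20 min compound exposure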
KCNK9 block: inhibitors of human KCNK9 two-pore domain potassium channel; HEK293 KCNK9, FluxOR thallium flux fluorescence; active compounds read low; Q9NPC2; 1.2% of 310,000 active; B-score at 10 µM;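 active = ratio B-score over 3 SD below the library mean, with starting fluorescence within 5 SD of its mean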;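 also: negative B-score means less thallium flux so channel inhibition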
KCNK9 inh conf: human KCNK9 inhibitor confirmation. HEK293 KCNK9 cells, FluxOR thallium flux fluorescence. inhibition, % at 10 µM. shares compounds with KCNK9 block. 43% of 4,900 active. AID 492992;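 active = thallium signal inhibited by more than 5 SD of the compound-free buffer control wells, on both duplicate plates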;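 also: 0% = assay buffer control wells without compound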
Kir2-1 spec: mouse Kir2.1 off-target activity of KCNK9 modulators; shares compounds with KCNK9 block; Kir2.1 cells, FluxOR thallium flux fluorescence; inhibition, % at 10 µM; 4% of 4,900 active;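 active = thallium signal drop more than 5 SD beyond the mean of the no-compound control wells, seen in both duplicate plates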;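 also: signal is fluorescence rise after thallium addition divided by baseline fluorescence; plate controls were assay buffer only for no effect and full block by chlorpromazine control for full effect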
KCNK9 uninduced: second check of KCNK9 modulator effects in non-induced HEK293 cells; shares compounds with KCNK9 block; 40% of 4,900 active; AID 492997; FluxOR thallium flux; inhibition, % at 10 µM;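 active = thallium signal drop beyond 5 SD of the untreated control mean, on both duplicate plates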;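 also: plate controls were buffer only IC0 wells for no effect and SID17386958 at its maximal inhibitory level for full effect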
* marks the source's active call; other numbers are inactive results; i = inactive; nt = no result shown. A selection: hits, their analogues and other compounds. The true share with any hit is near 3.8%.

SMILES | KCNQ1 act | Kir21 block | hERG protect | KCNK3 inh | KCNQ1 inh | KCNK9 block | KCNK9 inh conf | Kir2-1 spec | KCNK9 uninduced
CN(C)c1ccc(C(=O)N2CCCC(N3CCN(Cc4ccc5c(c4)OCO5)CC3)C2)cc1 (stereo not drawn) | i | 1.05 | -0.3 | i | i | i | nt | nt | nt
Cc1ccc2[nH]cc(/C=C/c3cc[n+](C)cc3)c2c1 | i | -15.6 | -32.3 | i | i | i | nt | nt | nt
CCOc1ccccc1CNC(=O)CCc1cn(CC)c2ccccc12 | i | -5.92* | -6.4 | i | i | i | i | i | i
COc1ccc(C(O)(CCC(C)C)C(CN2CCOCC2)c2ccccc2)cc1 (stereo not drawn) | i | -0.91 | -8.7 | i | i | i | nt | nt | nt
Cc1sc2cc3c(c(C(=O)c4ccccc4)[n+]2c1C)-c1cccc2cccc-3c12 | i | -13.1* | -45.8 | nt | i | -10.4* | 41.0%* | 64.0%* | 34.0%*
CCN(CCNC(=O)CN1CCN(Cc2ccc(Cl)cc2)C1=O)c1ccccc1 | i | -2.91 | -8.9 | i | i | i | nt | nt | nt
CC(C)(C)S(=O)(=O)N1C[C@@H]2CC/C=C\C/C=C\2[C@H]1CCO | nt | nt | nt | i | nt | nt | nt | nt | nt
Cc1nc(NC(=O)c2ccccc2)sc1-c1csc(NCCc2ccccc2)n1 | i | 1.35 | -7.2 | i | i | -8.73* | 31.5%* | i | i
Cc1cccc(-n2c(Cc3ccccc3)nnc2SCc2ccc([N+](=O)[O-])cc2)c1 | i | -2.18 | -9.4 | i | i | -13.5* | i | i | 41.0%*
CN(CC(=O)NC(=O)NCc1ccccc1)Cc1cccc(Cl)c1Cl | i | -2.02 | 0.1 | i | i | i | i | i | 22.0%*
Cc1cccc(Nc2nc(-c3ccc4c(c3)OCCO4)cs2)c1 | i | -2.55 | -5.7 | i | i | i | i | i | i
NCCCC(=O)N1c2ccccc2Sc2ccc(Cl)cc21 | i | -1.77 | -2.8 | i | i | i | nt | nt | nt
O=c1cc(/C=C/c2ccccc2)oc2c1ccc1ccccc12 | i | -0.44 | -14.8 | i | i | -8.33* | i | i | i
Cc1cc(NS(=O)(=O)c2ccc(NC(=O)c3cc4cc(Br)ccc4oc3=O)cc2)no1 | i | -1.31 | -5.1 | i | i | i | nt | nt | nt
COc1ccc(C2=NN(C(=O)c3cccc([N+](=O)[O-])c3)C(c3cccc([N+](=O)[O-])c3)C2)cc1 (stereo not drawn) | i | -0.12 | -8.6 | i | i | -13.2* | 64.5%* | i | 35.0%*
Cc1cc2cc(CN(Cc3cccs3)C(c3nnnn3C(C)(C)C)C(C)C)c3nnnn3c2cc1C (stereo not drawn) | i | -0.38 | -8.9 | i | i | -9.84* | 59.0%* | i | 49.0%*
CCN(Cc1ccccc1)C(c1ccc(Cl)cc1)c1nnnn1C(C)(C)C (stereo not drawn) | i | 0.87 | -2.7 | i | i | -10.4* | 59.0%* | i | 54.0%*
Cc1cc(C)c(S(=O)(=O)c2ccccc2)c(OC(=O)c2ccc(Cl)cc2Cl)n1 | nt | nt | nt | i | nt | nt | nt | nt | nt
CC1(c2ccccc2Br)NC(=O)N(CC(=O)NC2CCCCC2)C1=O (stereo not drawn) | nt | nt | nt | i | nt | nt | nt | nt | nt
CC(C)Oc1ccc(C(=O)Nc2ccccc2N2CCCC2)cc1 | i | -0.48 | -4.7 | i | i | -14* | 57.5%* | i | 29.0%*
O=C(COc1ccc(Cl)cc1)NC1CC1 | i | 0 | 0.5 | i | i | i | nt | nt | nt
COc1ccc(-c2oc3ccccc3c(=O)c2OCC(=O)O)cc1 | i | 1.04 | -8.6 | i | i | i | nt | nt | nt
Cc1ccc(C)c(N2CCN(S(=O)(=O)c3c(C)noc3C)CC2)c1 | i | 1.54 | -0.6 | i | i | i | i | i | 28.0%*
O=S(=O)(c1cccc2cccnc12)N1CCN(c2ccccc2)CC1 | i | -0.01 | -17.1 | i | i | i | nt | nt | nt
COC(=O)c1c(NC(NC(=O)CC(C)C)C(Cl)(Cl)Cl)sc2c1CCC2 (stereo not drawn) | i | -0.88 | -11.8 | i | i | -9.72* | i | i | 49.0%*
SMILES | KCNQ1 act | Kir21 block | hERG protect | KCNK3 inh | KCNQ1 inh | KCNK9 block | KCNK9 inh conf | Kir2-1 spec | KCNK9 uninduced
O=C(Nc1ccccc1)Nc1sccc1-c1nc2ccccc2s1 | i | -0.16 | -9.6 | i | i | i | nt | nt | nt
Cc1ccc(S(=O)(=O)N(CC(=O)NCc2ccccc2Cl)C(=O)N2CCN(C)CC2)cc1 | i | -1.77 | -8.2 | i | i | i | nt | nt | nt
c1ccc(OCCOc2ccccc2-c2nnco2)cc1 | i | -1.37 | 2.5 | i | i | -8.35* | i | i | 28.5%*
CCCn1nnc(NC(=O)Cc2ccccc2)n1 | i | -0.44 | -8.3 | i | i | i | nt | nt | nt
CCCCOc1ccc(CSCCN=C(N)N)cc1 | i | -1.4 | -5.7 | i | i | i | nt | nt | nt
COc1cc(/C=N/NC(=O)c2ccc(F)cc2)ccc1OC(=O)c1ccco1 | i | -1.18 | -10.4 | i | i | i | nt | nt | nt
